Laboratory results from ChEMBL document CHEMBL2010753, “Free radical scavenging and antiproliferative properties of Biginelli adducts” (2012).
In brackets after ≈: the same amount, converted by molar mass. Activity calls are given as the source filed them. The calls are words filed in the database; no cut-off is given here.

Key:
Type in all cases: functional
NCI-H460 = experiment: Growth inhibition of human NCI-H460 cells after 48 hrs by sulforhodamine B assay; conditions: NCI-H460, 48 h
[1] = Growth inhibition of human NCI-ADR-RES cells after 48 hrs by sulforhodamine B assay
OVCAR-3 = experiment: Growth inhibition of human OVCAR3 cells after 48 hrs by sulforhodamine B assay; conditions: OVCAR-3, 48 h
[2] = Antioxidant activity assessed as concentration required for 50% DPPH scavenging activity after 30 mins by spectrophotometry
[3] = Antioxidant activity assessed as scavenging of DPPH at 160 uM after 30 mins by spectrophotometry
HT-29 = experiment: Growth inhibition of human HT-29 cells after 48 hrs by sulforhodamine B assay; conditions: HT-29, 48 h
786-0 = experiment: Growth inhibition of human 786-0 cells after 48 hrs by sulforhodamine B assay; conditions: 786-0, 48 h
PC-3 = experiment: Growth inhibition of human PC3 cells after 48 hrs by sulforhodamine B assay; conditions: PC-3, 48 h
U-251 = experiment: Growth inhibition of human U251 cells after 48 hrs by sulforhodamine B assay; conditions: U-251, 48 h
[4] = Antioxidant activity assessed as scavenging of superoxide anions after 10 mins by spectrophotometry
Outline: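 Superoxide generated photochemically in 50 mM phosphate buffer pH 7.8 with 13 mM L-methionine, 75 μM nitroblue tetrazolium, 100 μM EDTA, 2 μM riboflavin. Compound at 0–200 μM (12.5–200 μM tested), fluorescent light 10 min at 25 °C; dark-kept mixtures as controls; read at 575 nm. Triplicates in three independent experiments.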

[5] = Antioxidant activity assessed as scavenging of DPPH at 34.4 uM up to 10 mins by spectrophotometry
Outline: (§1)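 Kinetic run: reaction medium with 10 nmol DPPH radicals in ethanol and compound at the stated concentration, DPPH scavenging followed over time up to 10 min. Three independent experiments, each in triplicate.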

[6] = Antioxidant activity assessed as concentration required to scavenge 50% superoxide anions after 10 mins by spectrophotometry
[7] = Antioxidant activity assessed as scavenging of DPPH at 24.2 uM up to 10 mins by spectrophotometry; outline: as §1
[8] = Antioxidant activity assessed as concentration required for 50% DPPH scavenging activity after 30 mins by spectrophotometry relative to monastrol
[9] = Antioxidant activity assessed as scavenging of DPPH at 20.3 uM after 1 min by spectrophotometry relative to resveratrol
[10] = Antioxidant activity assessed as scavenging of DPPH at 20.3 uM up to 10 mins by spectrophotometry; outline: as §1
[11] = Antioxidant activity assessed as scavenging of DPPH at 29.7 uM up to 10 mins by spectrophotometry; outline: as §1

| GI50 (NCI-H460) [µg/mL] | GI50 (OVCAR-3) [µg/mL] | IC50 [2] [µM] | GI50 (HT-29) [µg/mL] | GI50 (786-0) [µg/mL] | GI50 (PC-3) [µg/mL] | GI50 (U-251) [µg/mL] | SMILES | GI50 [1] [µg/mL] | Activity [3] | Activity [4] | Activity [5] | Activity [6] [µM] | Activity [7] [pmol] | fold change (FC) [8] | fold change (FC) [9] | Activity [10] [pmol] | Activity [11] [pmol] |
| --- | --- | --- | --- | --- | --- | --- | --- | --- | --- | --- | --- | --- | --- | --- | --- | --- | --- |
| 180 (≈ 560 µM) | 11 (≈ 34.1 µM) | 104 | 34.9 (≈ 108 µM) | 30 (≈ 93.1 µM) | 72.6 (≈ 225 µM) | 88.3 (≈ 274 µM) | CCOC(=O)C1=C(C)NC(=S)NC1c1ccc(O)c(OC)c1 (centres undefined) | 59.7 (≈ 185 µM) | 65% |  |  |  |  |  |  |  |  |
| < 0.025 | 0.27 (≈ 0.497 µM) |  | 0.27 (≈ 0.497 µM) | 0.18 (≈ 0.331 µM) | 0.24 (≈ 0.442 µM) | 0.068 (≈ 0.125 µM) | COc1cccc2c1C(=O)c1c(O)c3c(c(O)c1C2=O)C[C@@](O)(C(=O)CO)C[C@@H]3O[C@H]1C[C@H](N)[C@H](O)[C@H](C)O1 [DOXORUBICIN] | 0.14 (≈ 0.258 µM) |  |  |  |  |  |  |  |  |  |
| > 250 | > 250 |  | > 250 | > 250 | > 250 | 142 (≈ 533 µM) | CCOC(=O)C1=C(C)NC(=O)NC1C1CCCCC1 (centres undefined) | > 250 | inactive |  |  |  |  |  |  |  |  |
| 27 (≈ 84.3 µM) | 55.3 (≈ 173 µM) |  | 31.4 (≈ 98 µM) | 27 (≈ 84.3 µM) | 13.4 (≈ 41.8 µM) | 25.9 (≈ 80.8 µM) | CCOC(=O)C1=C(C)NC(=S)NC1c1ccc2c(c1)OCO2 (centres undefined) | 57.1 (≈ 178 µM) | inactive |  |  |  |  |  |  |  |  |
| 3.5 (≈ 12.4 µM) | 2.2 (≈ 7.79 µM) |  | 25.2 (≈ 89.2 µM) | 4.2 (≈ 14.9 µM) | 0.46 (≈ 1.63 µM) | 25.2 (≈ 89.2 µM) | CCOC(=O)C1=C(C)NC(=S)NC1C1CCCCC1 (centres undefined) | 24.1 (≈ 85.3 µM) | inactive |  |  |  |  |  |  |  |  |
| 28.1 (≈ 101 µM) | 27.1 (≈ 97.4 µM) |  | 25.3 (≈ 90.9 µM) | 24.7 (≈ 88.8 µM) | 3.1 (≈ 11.1 µM) | 23.5 (≈ 84.4 µM) | CCOC(=O)C1=C(C)NC(=O)NC1c1ccc(F)cc1 (centres undefined) | 3.6 (≈ 12.9 µM) | inactive |  |  |  |  |  |  |  |  |
| > 250 | 37.7 (≈ 129 µM) |  | > 250 | 27.5 (≈ 94.1 µM) | 47.6 (≈ 163 µM) | 77.2 (≈ 264 µM) | CCOC(=O)C1=C(C)NC(=S)NC1c1ccc(O)cc1 (centres undefined) | 83.6 (≈ 286 µM) | inactive |  |  |  |  |  |  |  |  |
| 126 (≈ 410 µM) | 1.7 (≈ 5.55 µM) | 105 | 28.1 (≈ 91.7 µM) | 17.5 (≈ 57.1 µM) | 46.3 (≈ 151 µM) | 4.5 (≈ 14.7 µM) | CCOC(=O)C1=C(C)NC(=O)NC1c1ccc(O)c(OC)c1 (centres undefined) | 0.25 (≈ 0.816 µM) | 65% |  |  |  |  |  |  |  |  |
| 31.4 (≈ 102 µM) | 0.99 (≈ 3.23 µM) |  | 30.6 (≈ 99.9 µM) | 25.9 (≈ 84.5 µM) | 5.5 (≈ 18 µM) | 29 (≈ 94.7 µM) | CCOC(=O)C1=C(C)NC(=S)NC1c1ccc(OC)cc1 (centres undefined) | 3.2 (≈ 10.4 µM) | inactive |  |  |  |  |  |  |  |  |
| 29.2 (≈ 95.3 µM) | 1.3 (≈ 4.24 µM) |  | 28.3 (≈ 92.4 µM) | 24.9 (≈ 81.3 µM) | 10.2 (≈ 33.3 µM) | 28.1 (≈ 91.7 µM) | CCOC(=O)C1=C(C)NC(=S)NC1c1cccc(OC)c1 (centres undefined) | 25.6 (≈ 83.6 µM) | inactive |  |  |  |  |  |  |  |  |
| > 250 | 8 (≈ 27.6 µM) |  | 28.3 (≈ 97.5 µM) | 24.8 (≈ 85.4 µM) | 26.5 (≈ 91.3 µM) | 11.6 (≈ 40 µM) | CCOC(=O)C1=C(C)NC(=O)NC1c1ccc(OC)cc1 (centres undefined) | 5.7 (≈ 19.6 µM) | inactive |  |  |  |  |  |  |  |  |
| 14.2 (≈ 48.2 µM) | 24.7 (≈ 83.9 µM) |  | 26.5 (≈ 90 µM) | 24.5 (≈ 83.2 µM) | 1.7 (≈ 5.78 µM) | 28.3 (≈ 96.1 µM) | CCOC(=O)C1=C(C)NC(=S)NC1c1ccc(F)cc1 (centres undefined) | 26.1 (≈ 88.7 µM) | inactive |  |  |  |  |  |  |  |  |
| 40.6 (≈ 147 µM) | 27.3 (≈ 98.8 µM) |  | 28.7 (≈ 104 µM) | 25.8 (≈ 93.4 µM) | 136 (≈ 492 µM) | 4.2 (≈ 15.2 µM) | CCOC(=O)C1=C(C)NC(=O)NC1c1ccc(O)cc1 (centres undefined) | 3.2 (≈ 11.6 µM) | inactive |  |  |  |  |  |  |  |  |
| 42 (≈ 152 µM) | 6 (≈ 21.7 µM) |  | 27.1 (≈ 98.1 µM) | 26.3 (≈ 95.2 µM) | 34.7 (≈ 126 µM) | 5.1 (≈ 18.5 µM) | CCOC(=O)C1=C(C)NC(=O)NC1c1cccc(O)c1 (centres undefined) | 11.7 (≈ 42.3 µM) | inactive |  |  |  |  |  |  |  |  |
|  |  |  |  |  |  |  | Oc1ccc(/C=C/c2cc(O)cc(O)c2)cc1 |  | Active | Dose-dependent effect | Active | 121 |  |  |  |  |  |
| 28.9 (≈ 111 µM) | > 250 |  | > 250 | > 250 | > 250 | > 250 | CCOC(=O)C1=C(C)NC(=O)NC1c1ccccc1 (centres undefined) | > 250 | inactive |  |  |  |  |  |  |  |  |
| 22.5 (≈ 92.8 µM) | 38.1 (≈ 157 µM) |  | 50.4 (≈ 208 µM) | 27.7 (≈ 114 µM) | 42.4 (≈ 175 µM) | 29.2 (≈ 120 µM) | CCCC1NC(=S)NC(C)=C1C(=O)OCC (centres undefined) | 40.3 (≈ 166 µM) | inactive |  |  |  |  |  |  |  |  |
| 3.6 (≈ 11.7 µM) | 10 (≈ 32.6 µM) |  | 10.2 (≈ 33.3 µM) | 2.5 (≈ 8.16 µM) | 9.5 (≈ 31 µM) | 8 (≈ 26.1 µM) | CCOC(=O)C1=C(C)NC(=O)NC1c1ccc(SC)cc1 (centres undefined) | 2.7 (≈ 8.81 µM) | inactive |  |  |  |  |  |  |  |  |
| 65.6 (≈ 186 µM) | 1.9 (≈ 5.39 µM) | 24.2 | 28.2 (≈ 80 µM) | 13.4 (≈ 38 µM) | 19 (≈ 53.9 µM) | 0.77 (≈ 2.18 µM) | CCOC(=O)C1=C(C)NC(=S)NC1c1cc(OC)c(O)c(OC)c1 (centres undefined) | 25 (≈ 70.9 µM) | Active |  |  | 78 | 370 | 37 |  |  |  |
| 48.9 (≈ 161 µM) | 32.4 (≈ 106 µM) |  | 29.9 (≈ 98.3 µM) | 26.3 (≈ 86.4 µM) | 83.1 (≈ 273 µM) | 34.9 (≈ 115 µM) | CCOC(=O)C1=C(C)NC(=O)NC1c1ccc2c(c1)OCO2 (centres undefined) | 15.5 (≈ 50.9 µM) | inactive |  |  |  |  |  |  |  |  |
| 10.6 (≈ 36.3 µM) | 14.4 (≈ 49.3 µM) |  | 29.6 (≈ 101 µM) | 4 (≈ 13.7 µM) | 5.6 (≈ 19.2 µM) | 24 (≈ 82.1 µM) | CCOC(=O)C1=C(C)NC(=S)N[C@H]1c1cccc(O)c1 [S-MENASTROL] | 22.2 (≈ 75.9 µM) | inactive |  |  |  |  |  |  |  |  |
| 34 (≈ 116 µM) | 1.6 (≈ 5.47 µM) | 20.3 | 37.8 (≈ 129 µM) | 20.7 (≈ 70.8 µM) | 18.2 (≈ 62.3 µM) | 0.25 (≈ 0.855 µM) | CCOC(=O)C1=C(C)NC(=O)NC1c1ccc(O)c(O)c1 (centres undefined) | 2.1 (≈ 7.18 µM) | Active |  |  | 33 |  | 37 | 2 | 488 |  |
| 28 (≈ 101 µM) | 27.7 (≈ 100 µM) |  | 29.8 (≈ 108 µM) | 27.7 (≈ 100 µM) | 42.2 (≈ 153 µM) | 26.6 (≈ 96.3 µM) | CCOC(=O)C1=C(C)NC(=S)NC1c1ccccc1 (centres undefined) | 27.4 (≈ 99.1 µM) | inactive |  |  |  |  |  |  |  |  |
| 31.7 (≈ 103 µM) | 25 (≈ 81.1 µM) | 29.7 | 22.7 (≈ 73.6 µM) | 28.3 (≈ 91.8 µM) | 25 (≈ 81.1 µM) | 26.5 (≈ 85.9 µM) | CCOC(=O)C1=C(C)NC(=S)NC1c1ccc(O)c(O)c1 (centres undefined) | 24.3 (≈ 78.8 µM) | Active |  |  |  |  | 37 |  |  | 413 |
| 21.6 (≈ 67 µM) | 8.5 (≈ 26.4 µM) |  | 17.2 (≈ 53.3 µM) | 5.3 (≈ 16.4 µM) | 23.6 (≈ 73.2 µM) | 6 (≈ 18.6 µM) | CCOC(=O)C1=C(C)NC(=S)NC1c1ccc(SC)cc1 (centres undefined) | 35.7 (≈ 111 µM) | inactive |  |  |  |  |  |  |  |  |
